Data reported in ChEMBL document CHEMBL3352384, “Synthesis and biological activity of new salicylanilide N,N-disubstituted carbamates and thiocarbamates” (Bioorg Med Chem, 2014).
Values after ≈ are worked out from the molar mass of the structure shown.

Columns and labels:
[1] = test system: Mycobacterium kansasii; assay: Antimycobacterial activity against clinical isolate Mycobacterium kansasii 6509/96 assessed as complete growth inhibition after 14 days; format: functional; conditions: 6509/96, 336 h
Outline: (§1)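 Dilutions of M. kansasii inoculum were 10-4 for strain 235/80 and 10-5 for clinical isolate 6509/96. MIC was the lowest concentration giving complete growth inhibition, run in quadruplicate and repeated twice.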

[2] = test system: Mycobacterium tuberculosis; assay: Antimycobacterial activity against Mycobacterium tuberculosis H37Rv 331/88 assessed as complete growth inhibition after 14 days; format: functional; conditions: H37Rv 331/88, 336 h
Outline: (§2)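 M. tuberculosis 331/88 (H37Rv) inoculum diluted 10-3, M. avium 330/88 diluted 10-5. MIC is the lowest concentration giving complete growth inhibition. Isoniazid and p-aminosalicylic acid as references. Quadruplicate, repeated twice.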

[3] = Selectivity index, ratio of IC50 for human HepG2 cells to MIC for atypical mycobacteria
Outline: (§3)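 Selectivity index = HepG2 IC50 / MIC. HepG2 cells (passage 3–4) grown in Eagle's MEM with 10% FBS, L-glutamine and non-essential amino acids. Compounds added from DMSO, eight concentrations in triplicate, tetrazolium-reduction colorimetric read-out. IC50 is the concentration reducing viability to 50% of control; 10% DMSO as 0% viability.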

[4] = test system: Trichophyton mentagrophytes; assay: Antimicrobial activity against Trichophyton mentagrophytes 445 after 120 hrs by microdilution method; format: functional; conditions: Trichophyton mentagrophytes, 445, 120 h
Outline: (§4)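 Broth microdilution in RPMI 1640 with glutamine, with fluconazole and amphotericin B as references. For filamentous fungi, MIC is expressed as the IC50, i.e. the concentration giving 50% growth reduction versus control. Each determination was done twice.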

[5] = test system: Staphylococcus aureus; assay: Antimicrobial activity against Staphylococcus aureus CCM 4516/08 after 24 hrs by microdilution method; format: functional; conditions: CCM 4516/08, 24 h
Outline: (§5)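 Mueller-Hinton broth microdilution; compounds dissolved in DMSO, final concentrations 500 to 0.49 µM. […] Benzylpenicillin and bacitracin as comparators. Each determination done twice.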

[6] = test system: Mycobacterium kansasii; assay: Antimycobacterial activity against clinical isolate Mycobacterium kansasii 6509/96 assessed as complete growth inhibition after 21 days; format: functional; conditions: 6509/96, 504 h; outline: as §1
[7] = Inhibition of Mycobacterium tuberculosis H37Rv isocitrate lyase assessed as glyoxylate phenyl hydrazone formation at 10 uM
[8] = test system: Staphylococcus aureus; assay: Antimicrobial activity against Staphylococcus aureus CCM 4516/08 after 48 hrs by microdilution method; format: functional; conditions: CCM 4516/08, 48 h; outline: as §5
[9] = test system: Mycobacterium kansasii; assay: Antimycobacterial activity against clinical isolate Mycobacterium kansasii 6509/96 assessed as complete growth inhibition after 7 days; format: functional; conditions: 6509/96, 168 h; outline: as §1
[10] = test system: Mycobacterium tuberculosis; assay: Antimycobacterial activity against Mycobacterium tuberculosis H37Rv 331/88 assessed as complete growth inhibition after 21 days; format: functional; conditions: H37Rv 331/88, 504 h; outline: as §2
[11] = test system: Enterococcus sp.; assay: Antimicrobial activity against Enterococcus sp. J 14365/08 after 48 hrs by microdilution method; format: functional; conditions: J 14365/08, 48 h
Outline: (§6)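 Broth microdilution in Mueller-Hinton broth, compounds dissolved in DMSO, final concentrations 500 to 0.49 µM. Benzylpenicillin and bacitracin were run as comparators. MIC was taken as 95% (IC95) or greater growth reduction versus control. Each determination was done twice.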

[12] = test system: Mycobacterium avium; assay: Antimycobacterial activity against Isoniazid, rifampicin, ofloxacin and ethambutol-resistant Mycobacterium avium 330/88 assessed as complete growth inhibition after 14 days; format: functional; conditions: 330/88, 336 h; outline: as §2
[13] = test system: Staphylococcus epidermidis; assay: Antimicrobial activity against Staphylococcus epidermidis H 6966/08 after 24 hrs by microdilution method; format: functional; conditions: H 6966/08, 24 h; outline: as §6
[14] = Selectivity index, ratio of IC50 for human HepG2 cells to MIC for Trichophyton mentagrophytes 445
[15] = test system: Mycobacterium kansasii; assay: Antimycobacterial activity against Mycobacterium kansasii 235/80 assessed as complete growth inhibition after 7 days; format: functional; conditions: 235/80, 168 h; outline: as §1
[16] = Selectivity index, ratio of IC50 for human HepG2 cells to MIC for Mycobacterium tuberculosis H37Rv; format: toxicity, cell-based; conditions: read-out: Selectivity Index
Outline: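 Selectivity index = HepG2 IC50 / MIC. HepG2 cells (passage 3–4) grown in Eagle's MEM with 10% FBS, L-glutamine and non-essential amino acids. Compounds added from DMSO, eight concentrations in triplicate, tetrazolium-reduction colorimetric read-out.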

[17] = test system: Trichophyton mentagrophytes; assay: Antimicrobial activity against Trichophyton mentagrophytes 445 after 72 hrs by microdilution method; format: functional; conditions: Trichophyton mentagrophytes, 445, 72 h; outline: as §4
[18] = Selectivity index, ratio of IC50 for human HepG2 cells to MIC for methicillin-resistant Staphylococcus aureus H 5996/08; outline: as §3
[19] = test system: Mycobacterium kansasii; assay: Antimycobacterial activity against Mycobacterium kansasii 235/80 assessed as complete growth inhibition after 14 days; format: functional; conditions: 235/80, 336 h; outline: as §1
[20] = test system: HepG2; assay: Cytotoxicity against human HepG2 cells assessed as reduction in cell viability after 24 hrs by MTS assay; format: cell-based; conditions: HepG2, 24 h
Outline: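 HepG2 hepatocellular carcinoma cells (passage 3–4) were grown in Eagle's MEM with 10% FBS, 1% L-glutamine and non-essential amino acids. Compounds were added from DMSO at eight concentrations in triplicate, with 10% DMSO as the 0% viability control. Viability was read by tetrazolium salt reduction (CellTiter 96 AQueous One). IC50 is the concentration reducing viability to 50% of control.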

[21] = test system: Mycobacterium kansasii; assay: Antimycobacterial activity against Mycobacterium kansasii 235/80 assessed as complete growth inhibition after 21 days; format: functional; conditions: 235/80, 504 h; outline: as §1
[22] = test system: Mycobacterium avium; assay: Antimycobacterial activity against Isoniazid, rifampicin, ofloxacin and ethambutol-resistant Mycobacterium avium 330/88 assessed as complete growth inhibition after 21 days; format: functional; conditions: 330/88, 504 h; outline: as §2
[23] = test system: Staphylococcus epidermidis; assay: Antimicrobial activity against Staphylococcus epidermidis H 6966/08 after 48 hrs by microdilution method; format: functional; conditions: H 6966/08, 48 h; outline: as §6
[24] = test system: Staphylococcus aureus; assay: Antimicrobial activity against methicillin-resistant Staphylococcus aureus H 5996/08 after 24 hrs by microdilution method; format: functional; conditions: H 5996/08, 24 h; outline: as §5
[25] = test system: Staphylococcus aureus; assay: Antimicrobial activity against methicillin-resistant Staphylococcus aureus H 5996/08 after 48 hrs by microdilution method; format: functional; conditions: H 5996/08, 48 h; outline: as §5
[26] = test system: Enterococcus sp.; assay: Antimicrobial activity against Enterococcus sp. J 14365/08 after 24 hrs by microdilution method; format: functional; conditions: J 14365/08, 24 h; outline: as §6
[27] = in vitro; conditions: human, HepG2 cells

Compound | MIC [1] [µM] | MIC [2] [µM] | Selectivity Index [3] | MIC [4] [µM] | MIC [5] [µM] | MIC [6] [µM] | inhibition [7] [%] | MIC [8] [µM] | MIC [9] [µM] | MIC [10] [µM] | MIC [11] [µM] | MIC [12] [µM] | Selectivity Index [14] | MIC [15] [µM] | selectivity ratio [16] | MIC [17] [µM] | MIC [19] [µM] | IC50 [20] [µM] | MIC [21] [µM] | MIC [22] [µM] | further results
CN(C)C(=O)Oc1ccc(Cl)cc1C(=O)Nc1ccc(Cl)cc1 | 125 (≈ 44.2 µg/mL) | 16 (≈ 5.65 µg/mL) | 1.5 | 31.2 (≈ 11 µg/mL) | 62.5 (≈ 22.1 µg/mL) | 125 (≈ 44.2 µg/mL) | 6 | 125 (≈ 44.2 µg/mL) | 62.5 (≈ 22.1 µg/mL) | 16 (≈ 5.65 µg/mL) | > 125 | 62.5 (≈ 22.1 µg/mL) | 6 | 62.5 (≈ 22.1 µg/mL) | 11.8 | 31.2 (≈ 11 µg/mL) | 62.5 (≈ 22.1 µg/mL) | 189 | 62.5 (≈ 22.1 µg/mL) | 62.5 (≈ 22.1 µg/mL) | MIC [13]: 125 µM (≈ 44.2 µg/mL); Selectivity Index [18]: 1.5; MIC [23]: 125 µM (≈ 44.2 µg/mL); MIC [24]: 62.5 µM (≈ 22.1 µg/mL); MIC [25]: 125 µM (≈ 44.2 µg/mL); MIC [26]: 125 µM (≈ 44.2 µg/mL)
CN(C)C(=S)Oc1ccc(Cl)cc1C(=O)Nc1ccc(F)cc1 | 32 (≈ 11.3 µg/mL) | 8 (≈ 2.82 µg/mL) | 3.7 | 7.81 (≈ 2.76 µg/mL) | 15.6 (≈ 5.51 µg/mL) | 32 (≈ 11.3 µg/mL) | 7 | 31.2 (≈ 11 µg/mL) | 16 (≈ 5.65 µg/mL) | 16 (≈ 5.65 µg/mL) | > 500 | 32 (≈ 11.3 µg/mL) | 15 | 16 (≈ 5.65 µg/mL) | 7.3 | 7.81 (≈ 2.76 µg/mL) | 32 (≈ 11.3 µg/mL) | 117 | 32 (≈ 11.3 µg/mL) | 32 (≈ 11.3 µg/mL) | MIC [13]: 31.2 µM (≈ 11 µg/mL); Selectivity Index [18]: 3.7; MIC [23]: 31.2 µM (≈ 11 µg/mL); MIC [24]: 31.2 µM (≈ 11 µg/mL); MIC [25]: 31.2 µM (≈ 11 µg/mL); MIC [26]: > 500 µM
OC(Cn1cncn1)(Cn1cncn1)c1ccc(F)cc1F [FLUCONAZOLE] |  |  |  | 125 (≈ 38.3 µg/mL) |  |  |  |  |  |  |  |  | >2.4 |  |  | 7.81 (≈ 2.39 µg/mL) |  | > 300 |  |  | 
NNC(=O)c1ccncc1 [ISONIAZID] | 4 (≈ 0.549 µg/mL) | 0.5 (≈ 0.0686 µg/mL) |  |  |  | 4 (≈ 0.549 µg/mL) | 0 |  | 2 (≈ 0.274 µg/mL) | 1 (≈ 0.137 µg/mL) |  | > 250 |  | > 250 | > 250 |  | > 250 | > 250 | > 250 | > 250 | selectivity ratio [27]: ≥ 31.3
O=C(Nc1ccc(Cl)cc1)c1cc(Cl)ccc1O | 8 (≈ 2.26 µg/mL) | 4 (≈ 1.13 µg/mL) | 1.4 |  |  | 8 (≈ 2.26 µg/mL) | 13 |  | 4 (≈ 1.13 µg/mL) | 4 (≈ 1.13 µg/mL) |  | 8 (≈ 2.26 µg/mL) | 11.1 | 4 (≈ 1.13 µg/mL) | 5.4 |  | 8 (≈ 2.26 µg/mL) | 21.7 | 8 (≈ 2.26 µg/mL) | 16 (≈ 4.51 µg/mL) | 
CN(C)C(=O)Oc1ccc(Cl)cc1C(=O)Nc1ccc(F)cc1 | 125 (≈ 42.1 µg/mL) | 32 (≈ 10.8 µg/mL) | 3.6 | 125 (≈ 42.1 µg/mL) | 125 (≈ 42.1 µg/mL) | 125 (≈ 42.1 µg/mL) | 8 | > 125 | 62.5 (≈ 21 µg/mL) | 32 (≈ 10.8 µg/mL) | > 125 | 125 (≈ 42.1 µg/mL) | 3.6 | 62.5 (≈ 21 µg/mL) | 14 | 125 (≈ 42.1 µg/mL) | 125 (≈ 42.1 µg/mL) | 444 | 125 (≈ 42.1 µg/mL) | 125 (≈ 42.1 µg/mL) | MIC [13]: > 125 µM; Selectivity Index [18]: <=3.6; MIC [23]: > 125 µM; MIC [24]: > 125 µM; MIC [25]: > 125 µM; MIC [26]: 125 µM (≈ 42.1 µg/mL)
